Calls of active or inactive are those of the source. No cut-off for these calls is given here.
How the values were obtained:
BV-2 [1] = assay: Antiinflammatory activity in LPS-induced mouse BV-2 cells assessed as reduction in NO production preincubated for 4 hrs followed by LPS stimulation for 24 hrs by Griess reagent based assay; assay type: functional, cell-based; details: dose 0.1-5 µM, time 28.0 hrs
Outline: (§1)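 BV-2 microglia in high-glucose DMEM with 5% heat-inactivated FBS, 37 °C, 5% CO2. Cells (50 000/well) were pretreated with cannabinoids at 0.1, 1.0, 2.5 or 5.0 μM (ethanol 0.1% final) for 4 h, then stimulated with LPS (25 ng/mL) for 24 h. Medium was collected. NO was read by Griess assay at 540 nm against a sodium nitrite calibration curve. IL-6, TNFα and Arg1 were measured by ELISA.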

BV-2 [2] = assay: Antiinflammatory activity in LPS-induced mouse BV-2 cells assessed as reduction in TNF-alpha production preincubated for 4 hrs followed by LPS stimulation for 24 hrs by ELISA; assay type: functional, cell-based; details: dose 0.1-5 µM, time 28.0 hrs; outline: as §1
BV-2 [3] = assay: Cytotoxicity against mouse BV-2 cells assessed as reduction in cell viability at 0.1 to 5 uM incubated for 24 hrs by MTT assay; assay type: toxicity, cell-based; details: bv-2, 24 h, dose 0.1-5 µM
Outline: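 BV-2 cells were seeded at about 10 000/well and grown for 24 h. They were preincubated 4 h with cannabinoids at 0.1, 1.0, 2.5 or 5.0 μM (0.1% ethanol), then held 24 h with or without LPS (25 ng/mL). MTT reagent was added for 4 h at 37 °C, the formazan was dissolved, and absorbance was read at 570 nm.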

BV-2 [4] = assay: Antiinflammatory activity in LPS-induced mouse BV-2 cells assessed as reduction in IL-6 production preincubated for 4 hrs followed by LPS stimulation for 24 hrs by ELISA; assay type: functional, cell-based; details: dose 0.1-5 µM, time 28.0 hrs; outline: as §1
BV-2 [5] = assay: Antiinflammatory activity in LPS-induced mouse BV-2 cells assessed as increase in Arg-1 production preincubated for 4 hrs followed by LPS stimulation for 24 hrs by ELISA; assay type: functional, cell-based; details: dose 0.1-5 µM, time 28.0 hrs; outline: as §1
BV-2 [6] = assay: Antiinflammatory activity in LPS-induced mouse BV-2 cells assessed as reduction in NO production at 0.1 to 5 uM preincubated for 4 hrs followed by LPS stimulation for 24 hrs by Griess reagent based assay; assay type: functional, cell-based; details: dose 0.1-5 µM, time 28.0 hrs; outline: as §1
BV-2 [7] = assay: Antiinflammatory activity in LPS-induced mouse BV-2 cells assessed as reduction in IL-6 production at 0.1 to 5 uM preincubated for 4 hrs followed by LPS stimulation for 24 hrs by ELISA; assay type: functional, cell-based; details: dose 0.1-5 µM, time 28.0 hrs; outline: as §1
BV-2 [8] = assay: Antiinflammatory activity in LPS-induced mouse BV-2 cells assessed as reduction in TNF-alpha production at 0.1 to 5 uM preincubated for 4 hrs followed by LPS stimulation for 24 hrs by ELISA; assay type: functional, cell-based; details: dose 0.1-5 µM, time 28.0 hrs; outline: as §1
Cannabinoid receptor 1 = Cannabinoid receptor 1 (Homo sapiens, UniProt P21554); assay: Displacement of d [3H]CP-55,940 from CBR1 (unknown origin) expressed in Sf9 cell membrane assessed as inhibition constant by Topcount scintillation counting analysis; assay type: cell membranes
Chain of Cannabinoid receptor 1 (P21554 whole entry): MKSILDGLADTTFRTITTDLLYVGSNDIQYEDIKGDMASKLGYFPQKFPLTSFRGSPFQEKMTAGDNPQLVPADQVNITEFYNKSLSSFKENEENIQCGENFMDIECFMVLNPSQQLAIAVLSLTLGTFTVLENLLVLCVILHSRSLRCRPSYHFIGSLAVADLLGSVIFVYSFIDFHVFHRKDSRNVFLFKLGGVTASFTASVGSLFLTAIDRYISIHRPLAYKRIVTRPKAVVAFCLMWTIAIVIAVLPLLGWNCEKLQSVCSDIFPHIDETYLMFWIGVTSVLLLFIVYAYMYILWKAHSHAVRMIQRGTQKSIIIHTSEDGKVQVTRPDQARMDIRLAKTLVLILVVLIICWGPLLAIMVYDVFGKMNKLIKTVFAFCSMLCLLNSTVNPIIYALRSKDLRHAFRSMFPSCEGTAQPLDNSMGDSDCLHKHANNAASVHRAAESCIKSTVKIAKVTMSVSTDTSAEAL

Cannabinoid receptor 2 = Cannabinoid receptor 2 (Homo sapiens, UniProt P34972); assay: Binding affinity to CBR2 (unknown origin)
Chain of Cannabinoid receptor 2 (P34972 whole entry): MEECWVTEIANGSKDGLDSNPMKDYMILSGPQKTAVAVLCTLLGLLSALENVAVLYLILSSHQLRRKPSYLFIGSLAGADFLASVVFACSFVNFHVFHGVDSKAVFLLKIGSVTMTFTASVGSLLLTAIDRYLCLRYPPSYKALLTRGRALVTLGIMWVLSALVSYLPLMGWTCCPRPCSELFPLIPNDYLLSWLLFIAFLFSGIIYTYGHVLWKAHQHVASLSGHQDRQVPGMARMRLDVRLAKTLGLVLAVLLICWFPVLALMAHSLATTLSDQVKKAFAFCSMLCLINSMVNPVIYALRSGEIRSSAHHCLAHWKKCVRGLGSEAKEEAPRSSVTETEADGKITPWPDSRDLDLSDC

[9] = Drug metabolism in C57BL/6J mouse plasma assessed as (E)-2-(5-hydroxy-4-methylpent-3-en-1-yl)-2-methyl-7-pentyl-2H-chromen-5-ol metabolite formation at 20 mg/kg, iv administered via tail vein measured after 0.5 hrs by LC/MS/MS analysis; assay type: ADME, organism-based; details: in vivo
Outline: (§2)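 Female C57BL/6J mice, 8–10 weeks old, received CBC at 20 mg/kg in PBS with 6% Tween-80, IV via the tail vein or IP (n = 3 per route). Blood was taken terminally by cardiac puncture into heparin at 0.5 and 2 h. Plasma (200 μL) was extracted with hexane/ethyl acetate (80:20). CBC and metabolites were quantified by targeted LC-MS/MS (C6-phenyl column, positive ESI) as means ±SE.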

[10] = Drug metabolism in C57BL/6J mouse plasma assessed as (E)-2-(5-hydroxy-4-methylpent-3-en-1-yl)-2-methyl-7-pentyl-2H-chromen-5-ol metabolite formation at 20 mg/kg, ip measured after 0.5 hrs by LC/MS/MS analysis; assay type: ADME, organism-based; details: in vivo; outline: as §2
[11] = Drug metabolism in C57BL/6J mouse plasma assessed as (E)-2-(5-hydroxy-4-methylpent-3-en-1-yl)-2-methyl-7-pentyl-2H-chromen-5-ol metabolite formation at 20 mg/kg, iv administered via tail vein measured after 2 hrs by LC/MS/MS analysis; assay type: ADME, organism-based; details: in vivo; outline: as §2
[12] = Drug metabolism in C57BL/6J mouse plasma assessed as (E)-2-(5-hydroxy-4-methylpent-3-en-1-yl)-2-methyl-7-pentyl-2H-chromen-5-ol metabolite formation at 20 mg/kg, ip measured after 2 hrs by LC/MS/MS analysis; assay type: ADME, organism-based; details: in vivo; outline: as §2
Cytochrome P450 2J2 [13] = molecular target: T1, Cytochrome P450 2J2 (Homo sapiens, UniProt P51589); assay: Drug metabolism assessed as ratio of CYP2J2 (unknown origin) mediated (E)-2-(5-hydroxy-4-methylpent-3-en-1-yl)-2-methyl-7-pentyl-2H-chromen-5-ol formation to 2-(2-(3,3-dimethyloxiran-2-yl)ethyl)-2-methyl-7-pentyl-2H-chromen-5-ol formation; assay type: ADME
T1 sequence (P51589 whole entry): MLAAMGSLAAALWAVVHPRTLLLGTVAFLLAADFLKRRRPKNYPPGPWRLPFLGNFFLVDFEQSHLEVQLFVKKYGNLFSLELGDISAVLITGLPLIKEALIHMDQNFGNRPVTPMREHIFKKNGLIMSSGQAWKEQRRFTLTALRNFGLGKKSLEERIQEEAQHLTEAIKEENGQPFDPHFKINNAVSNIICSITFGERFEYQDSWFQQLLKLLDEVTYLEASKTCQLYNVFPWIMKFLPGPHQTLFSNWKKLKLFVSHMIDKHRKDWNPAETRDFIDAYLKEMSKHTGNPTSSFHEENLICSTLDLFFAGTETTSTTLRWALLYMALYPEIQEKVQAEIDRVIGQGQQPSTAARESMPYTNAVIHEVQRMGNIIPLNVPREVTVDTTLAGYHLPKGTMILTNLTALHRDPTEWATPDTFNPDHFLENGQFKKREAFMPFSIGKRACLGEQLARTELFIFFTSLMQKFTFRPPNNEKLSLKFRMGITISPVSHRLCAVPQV
Outline: (§3)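 Recombinant CYP (0.5 μM final) was reconstituted in POPC:POPS (8:2) with CPR (0.6 μM) in 0.1 M potassium phosphate pH 7.4. CBC (5–80 μM) was preincubated 10 min at 37 °C and the reaction started with NADPH. Products were extracted three times with hexane/ethyl acetate (80:20), dried, resuspended in ethanol and analysed by LC-MS/MS.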

Cytochrome P450 2C8 [14] = molecular target: T2, Cytochrome P450 2C8 (Homo sapiens, UniProt P10632); assay: Drug metabolism assessed as ratio of CYP2C8 (unknown origin) mediated (E)-2-(5-hydroxy-4-methylpent-3-en-1-yl)-2-methyl-7-pentyl-2H-chromen-5-ol formation to 2-(2-(3,3-dimethyloxiran-2-yl)ethyl)-2-methyl-7-pentyl-2H-chromen-5-ol formation; assay type: ADME; outline: as §3
T2 sequence (P10632 whole entry): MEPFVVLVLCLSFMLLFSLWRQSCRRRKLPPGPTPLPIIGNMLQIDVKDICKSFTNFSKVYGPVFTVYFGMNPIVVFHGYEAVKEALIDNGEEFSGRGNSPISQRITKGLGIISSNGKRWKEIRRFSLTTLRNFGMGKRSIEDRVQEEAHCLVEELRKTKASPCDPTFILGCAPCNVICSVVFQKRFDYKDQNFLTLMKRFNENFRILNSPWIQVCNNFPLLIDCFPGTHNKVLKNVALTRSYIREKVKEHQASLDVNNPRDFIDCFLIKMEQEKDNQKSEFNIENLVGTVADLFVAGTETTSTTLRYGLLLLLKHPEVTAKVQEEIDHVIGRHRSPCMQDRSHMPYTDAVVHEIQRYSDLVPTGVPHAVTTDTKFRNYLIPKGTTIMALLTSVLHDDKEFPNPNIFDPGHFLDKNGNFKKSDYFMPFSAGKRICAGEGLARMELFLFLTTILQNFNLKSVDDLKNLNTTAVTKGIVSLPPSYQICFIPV

Cytochrome P450 2J2 [15] = molecular target: T1, Cytochrome P450 2J2; assay: Binding affinity to CYP2J2 (unknown origin) assessed as fold increase in apparent dissociation constant by spectroscopic titration analysis in presence of cytochrome P450 reductase; assay type: ADME
Outline: (§4)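 His-tagged CYPs were expressed in E. coli and Ni-NTA purified. Buffer-exchanged CYP was in 0.1 M phosphate pH 7.4. CPR was added and the pair was preincubated 5 min; final protein was 5–6 μM each. CBC (ethanol stock, ≤1% final) was titrated 0–100 μM with 5 min at 37 °C per step. The Soret shift from ~417 to ~390 nm was recorded as a difference spectrum. Kd(app) came from a one-site binding fit and was compared with CYP alone (4–5 μM protein).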

Cytochrome P450 2D6 = Cytochrome P450 2D6 (Homo sapiens, UniProt P10635); assay: Binding affinity to CYP2D6 (unknown origin) assessed as fold increase in apparent dissociation constant by spectroscopic titration analysis in presence of cytochrome P450 reductase; assay type: ADME; outline: as §4
Chain of Cytochrome P450 2D6 (P10635 whole entry): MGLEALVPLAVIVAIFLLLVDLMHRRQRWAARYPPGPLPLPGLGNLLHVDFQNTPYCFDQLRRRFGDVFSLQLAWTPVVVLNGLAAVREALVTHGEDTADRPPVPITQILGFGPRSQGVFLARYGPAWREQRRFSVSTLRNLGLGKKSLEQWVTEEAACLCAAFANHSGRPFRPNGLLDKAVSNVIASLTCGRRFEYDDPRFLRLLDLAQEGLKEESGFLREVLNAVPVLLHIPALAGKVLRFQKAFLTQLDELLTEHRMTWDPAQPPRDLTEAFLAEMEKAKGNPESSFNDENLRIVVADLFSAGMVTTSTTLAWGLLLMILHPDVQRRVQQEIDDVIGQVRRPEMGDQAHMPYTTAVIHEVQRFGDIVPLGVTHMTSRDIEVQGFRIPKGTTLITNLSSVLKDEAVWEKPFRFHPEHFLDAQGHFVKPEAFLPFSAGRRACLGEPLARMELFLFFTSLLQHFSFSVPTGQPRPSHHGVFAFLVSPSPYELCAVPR

Cytochrome P450 2C8 [16] = molecular target: T2, Cytochrome P450 2C8; assay: Binding affinity to CYP2C8 (unknown origin) assessed as fold increase in apparent dissociation constant by spectroscopic titration analysis in presence of cytochrome P450 reductase; assay type: ADME; outline: as §4
Cytochrome P450 3A4 = Cytochrome P450 3A4 (Homo sapiens, UniProt P08684); assay: Binding affinity to CYP3A4 (unknown origin) assessed as fold increase in apparent dissociation constant by spectroscopic titration analysis in presence of cytochrome P450 reductase; assay type: ADME; outline: as §4
Chain of Cytochrome P450 3A4 (P08684 whole entry): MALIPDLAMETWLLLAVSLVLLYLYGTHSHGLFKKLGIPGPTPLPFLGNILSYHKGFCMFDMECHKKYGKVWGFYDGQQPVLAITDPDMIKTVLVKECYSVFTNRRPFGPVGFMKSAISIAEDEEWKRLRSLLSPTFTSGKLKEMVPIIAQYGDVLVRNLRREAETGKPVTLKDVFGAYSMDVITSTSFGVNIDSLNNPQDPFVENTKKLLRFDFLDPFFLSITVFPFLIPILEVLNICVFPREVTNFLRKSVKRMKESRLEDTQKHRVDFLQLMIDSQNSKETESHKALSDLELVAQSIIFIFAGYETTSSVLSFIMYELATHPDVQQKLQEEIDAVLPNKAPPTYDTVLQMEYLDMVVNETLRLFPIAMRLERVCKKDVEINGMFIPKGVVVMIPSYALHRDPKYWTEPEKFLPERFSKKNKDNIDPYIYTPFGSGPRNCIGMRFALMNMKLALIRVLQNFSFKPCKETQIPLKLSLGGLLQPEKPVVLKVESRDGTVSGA

[17] = Drug metabolism assessed as benzylic hydroxylation mediated 7-(1-hydroxypentyl)-2-methyl-2-(4-methylpent-3-en-1-yl)-2H-chromen-5-ol metabolite formation; assay type: ADME; details: 40 min, dose 5-80 µM
Outline: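 Pooled human liver microsomes (mixed-gender, 50 donors) gave 0.4 μM CYP final in 0.1 M phosphate pH 7.4. CBC 40 μM final was preincubated 10 min. NADPH 1 mM final was added and the reaction ran 30 min at 37 °C. It was quenched and extracted three times with hexane/ethyl acetate (80:20), dried, resuspended in 95% ethanol and analysed by LC-MS (C18, positive ESI).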

[18] = Stability in C57BL/6J mouse plasma assessed as compound consumption by measuring reduction in parent compound level at 20 mg/kg, ip measured after 0.5 to 2 hrs by LC-MS/MS analysis; assay type: ADME, organism-based; details: in vivo, time 0.5-2 hrs; outline: as §2
[19] = Drug metabolism in C57BL/6J mouse plasma assessed as 2-(2-(3,3-dimethyloxiran-2-yl)ethyl)-2-methyl-7-pentyl-2H-chromen-5-ol metabolite formation at 20 mg/kg, ip measured after 0.5 to 2 hrs by LC/MS/MS analysis; assay type: ADME, organism-based; details: in vivo, time 0.5-2 hrs; outline: as §2
[20] = Drug metabolism in C57BL/6J mouse plasma assessed as 2-(2-(3,3-dimethyloxiran-2-yl)ethyl)-2-methyl-7-pentyl-2H-chromen-5-ol metabolite formation at 20 mg/kg, iv administered via tail vein measured after 0.5 to 2 hrs by LC/MS/MS analysis; assay type: ADME, organism-based; details: in vivo, time 0.5-2 hrs; outline: as §2
[21] = Drug metabolism in C57BL/6J mouse plasma assessed as 5-(5-hydroxy-2-methyl-7-pentyl-2H-chromen-2-yl)-2-methylpentane-2,3-diol metabolite formation at 20 mg/kg, iv administered via tail vein measured after 0.5 to 2 hrs by LC/MS/MS analysis; assay type: ADME, organism-based; details: in vivo, time 0.5-2 hrs; outline: as §2
[22] = Drug metabolism in C57BL/6J mouse plasma assessed as 5-(5-hydroxy-2-methyl-7-pentyl-2H-chromen-2-yl)-2-methylpentane-2,3-diol metabolite formation at 20 mg/kg, ip measured after 0.5 to 2 hrs by LC/MS/MS analysis; assay type: ADME, organism-based; details: in vivo, time 0.5-2 hrs; outline: as §2

## C=C(C)C(O)CCC1(C)C=Cc2c(O)cc(CCCCC)cc2O1 (stereo not drawn)
BV-2 [1]
  Activity: Dose-Dependent Effect
BV-2 [2]
  Activity: Dose-Dependent Effect
BV-2 [3]
  Activity: Non-Toxic
BV-2 [4]
  Activity: Active

## CCCCCc1cc(O)c2c(c1)OC(C)(CCC(O)C(C)(C)O)C=C2 (stereo not drawn)
BV-2 [1]
  Activity: Dose-Dependent Effect
BV-2 [2]
  Activity: Dose-Dependent Effect
BV-2 [5]
  Activity: Dose-Dependent Effect
BV-2 [3]
  Activity: Non-Toxic
BV-2 [4]
  Activity: Active

## CCCCCc1cc(O)c2c(c1)OC(C)(CC/C=C(\C)CO)C=C2 (stereo not drawn)
BV-2 [3]
  Activity: Non-Toxic
BV-2 [6]
  Activity: inactive
BV-2 [7]
  Activity: inactive
BV-2 [8]
  Activity: inactive

## CCCCCc1cc(O)c2c(c1)OC(C)(CCC1OC1(C)C)C=C2 (stereo not drawn)
BV-2 [3]
  Activity: Non-Toxic
BV-2 [4]
  Activity: Active

## CCCCC(O)c1cc(O)c2c(c1)OC(C)(CCC=C(C)C)C=C2 (stereo not drawn)
BV-2 [2]
  Activity: Dose-Dependent Effect
BV-2 [5]
  Activity: Dose-Dependent Effect
BV-2 [3]
  Activity: Non-Toxic
BV-2 [4]
  Activity: Active

## CCCCCc1cc(O)c2c(c1)OC(C)(CCC=C(C)C)C=C2 (stereo not drawn) [CANNABICHROMENE]
Cannabinoid receptor 1
  Ki: ~713 nM
Cannabinoid receptor 2
  Ki: ~100 nM
[9]
  Drug metabolism: Metabolite_Detected
[10]
  Drug metabolism: Metabolite_Detected
[11]
  Drug metabolism: Metabolite_Notdetected
[12]
  Drug metabolism: Metabolite_Notdetected
BV-2 [3]
  Activity: Non-Toxic
Cytochrome P450 2J2 [13]
  Ratio: ~ 50
Cytochrome P450 2C8 [14]
  Ratio: ~ 5
Cytochrome P450 2J2 [15]
  fold change (FC): 3
Cytochrome P450 2D6
  fold change (FC): 3
Cytochrome P450 2C8 [16]
  fold change (FC): 5
Cytochrome P450 3A4
  fold change (FC): 5
[17]
  Drug metabolism: Metabolite_Detected
[18]
  Drug metabolism: Metabolite_Detected
[19]
  Drug metabolism: Metabolite_Detected
[20]
  Drug metabolism: Metabolite_Detected
[21]
  Drug metabolism: Metabolite_Detected
[22]
  Drug metabolism: Metabolite_Detected
